For two molecules, Bmax, Kd and Ki results are on record in ChEMBL document CHEMBL1142449 (Bioorg Med Chem, 2008).

What all share (assay type): cell-based
For test [1], the system named is Neurotensin receptor type 1 (Homo sapiens), P30989 [F136A]. Briefly: (§1) Displacement of [3H]SR48692 from human NTR1 extracellular loop 1 F136A mutant expressed in HEK293 cells. A digest of the protocol:
(§2)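 Membranes from HEK-293 cells transiently transfected (CaHPO4 method) with wild-type or EL1-mutant hNTR1 cDNA and harvested 48 h post-transfection. Homologous competition binding with 0.8 nM [3H]SR 48692 (81 Ci/mmol), adapted to 96-well format. Curves normalized per receptor, 4–6 experiments in triplicate. Kd and Bmax given with 95% confidence intervals.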

Test [2] addresses Neurotensin receptor type 1 (Homo sapiens, UniProt P30989, F136A). The description is as §1. A digest of the protocol: as §2
The target in test [3] is Neurotensin receptor type 1 (Homo sapiens, UniProt P30989, W134A). In words: (§3) Displacement of [3H]SR48692 from human NTR1 extracellular loop 1 W134A mutant expressed in HEK293 cells. Summed up: as §2
Chain of Neurotensin receptor type 1 (Homo sapiens, UniProt P30989, W134A) (P30989 whole entry W134A): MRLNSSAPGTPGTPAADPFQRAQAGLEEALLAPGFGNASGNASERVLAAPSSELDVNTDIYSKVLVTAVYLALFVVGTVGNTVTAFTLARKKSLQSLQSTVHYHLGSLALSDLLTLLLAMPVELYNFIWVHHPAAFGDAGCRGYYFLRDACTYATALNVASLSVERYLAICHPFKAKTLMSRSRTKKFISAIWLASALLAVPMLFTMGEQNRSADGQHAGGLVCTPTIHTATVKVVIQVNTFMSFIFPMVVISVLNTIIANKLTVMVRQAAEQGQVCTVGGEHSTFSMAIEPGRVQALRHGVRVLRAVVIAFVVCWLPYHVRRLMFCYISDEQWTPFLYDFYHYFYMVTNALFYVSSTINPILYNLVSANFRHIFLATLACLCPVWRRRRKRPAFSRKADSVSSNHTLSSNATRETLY
For orientation: Loss of bound radioactivity is the signal in a displacement assay; it reports binding, not function.

In test [4] the test system is Neurotensin receptor type 1 (Homo sapiens), P30989 [W134A]. The description is as §3. Summed up:
as §2

The subject of test [5] is Neurotensin receptor type 1 (Homo sapiens), P30989 [H131A]. Briefly: (§4) Displacement of [3H]SR48692 from human NTR1 extracellular loop 1 H131A mutant expressed in HEK293 cells. Summed up: as §2
For test [6], the target named is Neurotensin receptor type 1 (Homo sapiens, UniProt P30989, H131A). The description is as §4. Summed up: as §2
Chain of Neurotensin receptor type 1 (Homo sapiens, UniProt P30989, H131A) (P30989 whole entry H131A): as the sequence (P30989 whole entry W134A) above, with H131A, A134W counted along it
Test [7] concerns the target T1, Neurotensin receptor type 1 (Homo sapiens, UniProt P30989). Briefly: Displacement of [3H]SR48692 from wild type human NTR1 expressed in HEK293 cells. Summed up: as §2
Test [8] concerns Neurotensin receptor type 1 (Homo sapiens), P30989 [P133A]. In words: (§5) Displacement of [3H]SR48692 from human NTR1 extracellular loop 1 P133A mutant expressed in HEK293 cells. A digest of the protocol: as §2
Chain of Neurotensin receptor type 1 (Homo sapiens), P30989 [P133A] (P30989 whole entry P133A): as the sequence (P30989 whole entry W134A) above, with P133A, A134W counted along it
Test [9] addresses Neurotensin receptor type 1 (Homo sapiens, UniProt P30989, P133A). Described as §5. A digest of the protocol:
as §2

In test [10] the target is Neurotensin receptor type 1 (Homo sapiens, UniProt P30989, W129A). In words: (§6) Displacement of [3H]SR48692 from human NTR1 extracellular loop 1 W129A mutant expressed in HEK293 cells. Summed up: as §2
Chain of Neurotensin receptor type 1 (Homo sapiens, UniProt P30989, W129A) (P30989 whole entry W129A): as the sequence (P30989 whole entry W134A) above, with W129A, A134W counted along it
The subject of test [11] is Neurotensin receptor type 1 (Homo sapiens), P30989 [W129A]. The description is as §6. A digest of the protocol: as §2
Test [12] deals with Neurotensin receptor type 1 (Homo sapiens), P30989 [F127A]. Briefly: (§7) Displacement of [3H]SR48692 from human NTR1 extracellular loop 1 F127A mutant expressed in HEK293 cells. A digest of the protocol: as §2
Chain of Neurotensin receptor type 1 (Homo sapiens), P30989 [F127A] (P30989 whole entry F127A): as the sequence (P30989 whole entry W134A) above, with F127A, A134W counted along it
The target of test [13] is Neurotensin receptor type 1 (Homo sapiens, UniProt P30989, F127A). Described as §7. A digest of the protocol:
as §2

Test [14] deals with T1, Neurotensin receptor type 1. In words: Displacement of [3H]NT(8-13) from wild type human NTR1 expressed in HEK293 cells.

SMILES strings stand for the structures.

T1 sequence (P30989 whole entry): as the sequence (P30989 whole entry W134A) above, with A134W counted along it
Chain of Neurotensin receptor type 1 (Homo sapiens, UniProt P30989, P133A) (P30989 whole entry P133A): as the sequence (P30989 whole entry W134A) above, with P133A, A134W counted along it
Chain of Neurotensin receptor type 1 (Homo sapiens), P30989 [W129A] (P30989 whole entry W129A): as the sequence (P30989 whole entry W134A) above, with W129A, A134W counted along it
Chain of Neurotensin receptor type 1 (Homo sapiens), P30989 [F136A] (P30989 whole entry F136A): as the sequence (P30989 whole entry W134A) above, with A134W, F136A counted along it
Chain of Neurotensin receptor type 1 (Homo sapiens, UniProt P30989, F136A) (P30989 whole entry F136A): as the sequence (P30989 whole entry W134A) above, with A134W, F136A counted along it
Chain of Neurotensin receptor type 1 (Homo sapiens, UniProt P30989, F127A) (P30989 whole entry F127A): as the sequence (P30989 whole entry W134A) above, with F127A, A134W counted along it
Chain of Neurotensin receptor type 1 (Homo sapiens), P30989 [H131A] (P30989 whole entry H131A): as the sequence (P30989 whole entry W134A) above, with H131A, A134W counted along it
Chain of Neurotensin receptor type 1 (Homo sapiens), P30989 [W134A] (P30989 whole entry W134A): as the sequence (P30989 whole entry W134A) above

A word on the Kd: it is the equilibrium constant for the complex coming apart. Low readings indicate tighter binding, high ones weaker binding. Take `COc1cccc(OC)c1-c1cc(C(=O)NC2(C(=O)O)C3CC4CC(C3)CC2C4)nn1-c1ccnc2cc(Cl)ccc12` (stereo not given) [REMINERTANT]: the Bmax was 10 pmol/mg in [1]; 10 pmol/mg in test [4]; 16 pmol/mg in test [5]; 15 pmol/mg in test [7]; 9.3 pmol/mg in test [8]; 9.4 pmol/mg in [11]. For the same molecule, in test [12], the Bmax came to 18 pmol/mg. The Kd in test [2] turned out to be 33 nM; in [3], 23 nM; in [6], 8.4 nM; in [7], 8.9 nM; in [9], 9.2 nM; in test [10] it was 27 nM. The molecule also yielded a Kd in [13] of 19 nM.
In general, Ki refers to the equilibrium dissociation constant of an inhibitor or competing ligand from its target. Low readings indicate a stronger hold on the target, high ones a looser hold on the target. For the molecule `CC[C@H](C)[C@H](NC(=O)[C@H](Cc1ccc(O)cc1)NC(=O)[C@@H]1CCCN1C(=O)[C@H](CCCNC(=N)N)NC(=O)[C@@H](N)CCCNC(=N)N)C(=O)NC1(C(=O)O)C2CC3CC(C2)CC1C3` (stereo not given in full), the Ki in test [14] stood at 2.4 nM.
